Measured values published in the array DNA melting data of Ke et al. (doi:10.1101/2024.01.08.574731).

What was measured:
[1] = folding enthalpy; higher = less favourable; fluorescence melt of hairpins on a sequencing array, two-state fit; conditions: sodium 0.088 M
In short: (§1)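 Folding enthalpy and melting temperature were estimated with bootstrapped two-state fits and combined across four replicates by inverse-variance weighting, with fitted temperatures raised by 9.35 °C to match UV melts. The data were Cy3 fluorescence of library hairpins, with annealed Cy3 and quencher oligos, on a sequenced MiSeq flow cell in 50 mM Na-HEPES pH 8.0, 25 mM NaCl, imaged in 2.5 °C steps up to 60 °C and normalised to pre-quench Cy3 and control constructs.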

[2] = melting temperature; fluorescence melt of hairpins on a sequencing array, two-state fit, raised by 9.35 °C to match UV melts; conditions: sodium 0.088 M
In short: as §1

## GGGGACGAAAGTCACCC ((((((....))).)))
[1]
  folding enthalpy: -17.6 kcal/mol
[2]
  Tm: 65.7 °C

## GACCCGGGAAACCGGACC (..((((....))))..)
[1]
  folding enthalpy: -10.3 kcal/mol
[2]
  Tm: 30.3 °C

## GCTTGCGAAAGCATCAGC ((((((....)))..)))
[1]
  folding enthalpy: -11.8 kcal/mol
[2]
  Tm: 37.1 °C

## GATCTAAATATAGATC ((((((....))))))
[1]
  folding enthalpy: -25.9 kcal/mol
[2]
  Tm: 35.7 °C

## GTAATGTCGAAAGACTAC (((..(((....))))))
[1]
  folding enthalpy: -11.7 kcal/mol
[2]
  Tm: 28.8 °C

## GTGTCCGAAAGGATGCAC ((((((....)))..)))
[1]
  folding enthalpy: -15.8 kcal/mol
[2]
  Tm: 42.9 °C

## GGTCACGGAAACGTGGCC ((.((((....)))).))
[1]
  folding enthalpy: -37.2 kcal/mol
[2]
  Tm: 64.9 °C

## GAAGCCGAAAGGCCCTTC ((((((....)))..)))
[1]
  folding enthalpy: -11.8 kcal/mol
[2]
  Tm: 31.3 °C

## GGACATACGAAAGTATCC (((..(((....))))))
[1]
  folding enthalpy: -10.9 kcal/mol
[2]
  Tm: 26.8 °C

## CGAAAGCGGAAACGCTCG (((..(((....))))))
[1]
  folding enthalpy: -18.2 kcal/mol
[2]
  Tm: 43.5 °C

## GGTACGGGAAACCACACC (((..((....))..)))
[1]
  folding enthalpy: -16.2 kcal/mol
[2]
  Tm: 33 °C

## GGCCCACGAAAGTGAGCC (((.(((....))).)))
[1]
  folding enthalpy: -40.6 kcal/mol
[2]
  Tm: 60.8 °C

## GATCGTCGCGACGATC ((((((....))))))
[1]
  folding enthalpy: -37.5 kcal/mol
[2]
  Tm: 67.6 °C

## GCATGGGCGAAAGCCTGC (((..(((....))))))
[1]
  folding enthalpy: -16.3 kcal/mol
[2]
  Tm: 48.7 °C

## GGCACCGAAAGGTCGGCC ((((((....)))..)))
[1]
  folding enthalpy: -21.8 kcal/mol
[2]
  Tm: 49.9 °C

## GACAGCGGAAACGTTGTC ((((.((....)).))))
[1]
  folding enthalpy: -37.2 kcal/mol
[2]
  Tm: 51.9 °C

## AACACGAAAGTGTT (((((....)))))
[1]
  folding enthalpy: -18.9 kcal/mol
[2]
  Tm: 56.8 °C

## GTCCGTGCGAAAGCAGAC (((..(((....))))))
[1]
  folding enthalpy: -13.8 kcal/mol
[2]
  Tm: 32.4 °C

## GATCCCGGGGGGGATC ((((((....))))))
[1]
  folding enthalpy: -33.7 kcal/mol
[2]
  Tm: 62 °C

## GATCCCGTCTGGGATC ((((((....))))))
[1]
  folding enthalpy: -39.2 kcal/mol
[2]
  Tm: 65.5 °C

## GTTAGAGGAAACTCTGAC ((.((((....)))).))
[1]
  folding enthalpy: -31.4 kcal/mol
[2]
  Tm: 37.1 °C

## GGATCCTCGAAAGAGTCC (((..(((....))))))
[1]
  folding enthalpy: -12.3 kcal/mol
[2]
  Tm: 23.6 °C

## GGCTTAGGAAACTAGGCC (((.(((....))).)))
[1]
  folding enthalpy: -31.3 kcal/mol
[2]
  Tm: 48.7 °C

## GATCCTCAAGAGGATC ((((((....))))))
[1]
  folding enthalpy: -38 kcal/mol
[2]
  Tm: 53.4 °C

## GGCTCATCGAAAGATGCC (((..(((....))))))
[1]
  folding enthalpy: -13.3 kcal/mol
[2]
  Tm: 37.5 °C

## GGCGTGTCGAAAGACGCC (((..(((....))))))
[1]
  folding enthalpy: -23.6 kcal/mol
[2]
  Tm: 58.7 °C

## GCGTTTGGAAACAAACGC (((((((....)))))))
[1]
  folding enthalpy: -41.4 kcal/mol
[2]
  Tm: 67.7 °C

## GATTTACGAAAGTAGATC (((.(((....))).)))
[1]
  folding enthalpy: -29.5 kcal/mol
[2]
  Tm: 41.9 °C

## GATCGGTATCCGATC ((((((...))))))
[1]
  folding enthalpy: -40.8 kcal/mol
[2]
  Tm: 57.4 °C

## GCCAGCGAAAGCTAGGC ((((((....))).)))
[1]
  folding enthalpy: -25.9 kcal/mol
[2]
  Tm: 66 °C

## GTAGCCCGAAAGGGTAC (((.(((....))))))
[1]
  folding enthalpy: -17.7 kcal/mol
[2]
  Tm: 48.6 °C

## GATCGTTTTAACGATC ((((((....))))))
[1]
  folding enthalpy: -42.2 kcal/mol
[2]
  Tm: 60.8 °C

## GCGTGTTTACGC ((((....))))
[1]
  folding enthalpy: -30 kcal/mol
[2]
  Tm: 55 °C

## GATCGATGCCTCGATC ((((((....))))))
[1]
  folding enthalpy: -38.1 kcal/mol
[2]
  Tm: 52.5 °C

## GATCTTGAGTAAGATC ((((((....))))))
[1]
  folding enthalpy: -25.4 kcal/mol
[2]
  Tm: 40.4 °C

## GGTGACCGAAAGGTGACC (((.(((....))).)))
[1]
  folding enthalpy: -42.5 kcal/mol
[2]
  Tm: 54.4 °C

## GGGTCAGCGAAAGCTCCC (((..(((....))))))
[1]
  folding enthalpy: -17.7 kcal/mol
[2]
  Tm: 42.7 °C

## GATCTTGGCGAAGATC ((((((....))))))
[1]
  folding enthalpy: -30.8 kcal/mol
[2]
  Tm: 47 °C

## GATCAGCTTACTGATC ((((((....))))))
[1]
  folding enthalpy: -34 kcal/mol
[2]
  Tm: 51.3 °C

## GCCTGCGAAAGCACTGGC ((((((....)))..)))
[1]
  folding enthalpy: -20 kcal/mol
[2]
  Tm: 49.9 °C

## CGAAGCGGAAACGCGTCG (((.(((....))).)))
[1]
  folding enthalpy: -29.1 kcal/mol
[2]
  Tm: 55.1 °C

## GCAACAGGAAACTGTTGC (((((((....)))))))
[1]
  folding enthalpy: -40.3 kcal/mol
[2]
  Tm: 68.5 °C

## GACCCGGGAAACTGGGTC (((((.(....).)))))
[1]
  folding enthalpy: -37.3 kcal/mol
[2]
  Tm: 59.2 °C

## GATACGACGAAAGTCATC (((..(((....))))))
[1]
  folding enthalpy: -10.6 kcal/mol
[2]
  Tm: 24.6 °C

## GTGCCGCGAAAGCGCAC (((.(((....))))))
[1]
  folding enthalpy: -21.1 kcal/mol
[2]
  Tm: 69 °C

## GATCCGCAACCGGATC ((((((....))))))
[1]
  folding enthalpy: -39.3 kcal/mol
[2]
  Tm: 55.1 °C
